In ChEMBL document CHEMBL4373659, “Synthetic studies on the reverse antibiotic natural products, the nybomycins” (2019):
Active and inactive are the calls of the source. No cut-off for these calls is given here.

What was measured:
Staphylococcus aureus [1] = test: Antibacterial activity against fluoroquinolone sensitive Staphylococcus aureus SH1000 assessed as zone of inhibition at 1 mmol after 24 hrs Kirby-Bauer disc diffusion method; assay type: functional
Summary of the method: (§1)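 Compounds dissolved in CHCl3 as 1 mmol or 10 mmol solutions; 20 µL loaded per sterile 6 mm paper disc and dried 30 min at 37 °C; 7 discs per concentration. Single colony grown in Mueller-Hinton broth with aeration for 6 h at 37 °C, diluted in PBS to 0.5 McFarland, then swabbed in three directions onto Mueller-Hinton agar. Discs applied; incubated 24 h at 37 °C.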

Staphylococcus aureus [2] = test: Antibacterial activity against fluoroquinolone sensitive Staphylococcus aureus SH1000 assessed as zone of inhibition at 10 mmol after 24 hrs Kirby-Bauer disc diffusion method; assay type: functional
Summary of the method: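 Discs: 6 mm autoclaved paper discs each loaded with 20 μL of compound in CHCl3 (1 or 10 mmol solutions), dried 30 min at 37 °C; 7 discs per compound per level. Inoculum: single colony grown 6 h at 37 °C with aeration in Mueller-Hinton broth, diluted with PBS to 0.5 McFarland, swabbed three directions onto Mueller-Hinton agar. Plates incubated 24 h at 37 °C.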

Staphylococcus aureus [3] = test: Antibacterial activity against fluoroquinolone resistant Staphylococcus aureus USA300 JE2 assessed as zone of inhibition at 1 mmol after 24 hrs Kirby-Bauer disc diffusion method; assay type: functional; summary of the method: as §1
Staphylococcus aureus [4] = test: Antibacterial activity against fluoroquinolone resistant Staphylococcus aureus USA300 JE2 assessed as zone of inhibition at 10 mmol after 24 hrs Kirby-Bauer disc diffusion method; assay type: functional; summary of the method: as §1
Staphylococcus aureus [5] = test: Antibacterial activity against fluoroquinolone sensitive Staphylococcus aureus SH1000 at 32 mmol after 24 hrs Kirby-Bauer disc diffusion method; assay type: functional, organism-based
Staphylococcus aureus [6] = test: Antibacterial activity against fluoroquinolone resistant Staphylococcus aureus USA300 JE2 at 32 mmol after 24 hrs Kirby-Bauer disc diffusion method; assay type: functional, organism-based

Structure (SMILES)	inhibition zone (IZ) (Staphylococcus aureus [1])	inhibition zone (IZ) (Staphylococcus aureus [2])	inhibition zone (IZ) (Staphylococcus aureus [3])	inhibition zone (IZ) (Staphylococcus aureus [4])	Activity (Staphylococcus aureus [5])	Activity (Staphylococcus aureus [6])
CCOc1cc(C)c2cc3c(C)cc(=O)n4c3c(c2n1)OCCC4	0 cm	0 cm	0 cm	0 cm		
CCn1c(=O)cc(C)c2cc3c(C)cc(=O)n4c3c(c21)OCC4	0 cm	2.2 cm	1.8 cm	3.2 cm		
O=C(O)c1cn(C2CC2)c2cc(N3CCNCC3)c(F)cc2c1=O [CIPROFLOXACIN]	1.8 cm	3.1 cm	0 cm	1.2 cm		
CCOc1cc(C)c2cc3c(C)cc(=O)n4c3c(c2n1)OCC4	0 cm	0 cm	0 cm	1 cm		
CCn1c(=O)cc(C)c2cc3c(C)cc(=O)n4c3c(c21)OC4	0 cm	1.8 cm	1.4 cm	2.9 cm		
CCOc1cc(C)c2cc3c(C)cc(=O)n4c3c(c2n1)OC4	0 cm	0 cm	0 cm	0 cm	inactive	inactive
CCn1c(=O)cc(C)c2cc3c(C)cc(=O)n4c3c(c21)OCCC4	0 cm	2.3 cm	0 cm	2.7 cm		
